Test results from ChEMBL document CHEMBL4041482, “Synthesis, evaluation, and CoMFA study of fluoroquinophenoxazine derivatives as bacterial topoisomerase IA inhibitors” (Eur J Med Chem, 2017).
Values after ≈ are worked out from the molar mass of the structure shown.

What was measured:
[1] = Inhibition of recombinant Escherichia coli topoisomerase 1a expressed in Escherichia coli assessed as reduction in enzyme-mediated relaxation of supercoiled pBAD/Thio DNA preincubated with enzyme followed by substrate addition measured after 30 mins by ethidium bromide staining based agarose gel electrophoresis method
[2] = test system: Escherichia coli; experiment: Antibacterial activity against Escherichia coli BAS3023 harboring imp mutant by microdilution method; assay type: functional
How it was run: (§1)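 MICs determined by standard broth microdilution in cation-adjusted Mueller-Hinton Broth; E. coli BAS3023 carries an imp mutation conferring membrane permeability to small molecules, MG1655 K12 is wild type.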

[3] = test system: Escherichia coli; experiment: Antibacterial activity against Escherichia coli K12 MG1655 by microdilution method; assay type: functional; details: K-12 substr. MG1655; how it was run: as §1
[4] = test system: Bacillus spizizenii; experiment: Antibacterial activity against Bacillus subtilis ATCC 6633 by microdilution method; assay type: functional
How it was run: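 Broth microdilution per standard protocol in cation-adjusted Mueller-Hinton broth; MIC taken as lowest inhibiting concentration.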

[5] = test system: Vero; experiment: Cytotoxicity against African green monkey Vero cells assessed as reduction in cell viability after 72 hrs by MTS assay; assay type: cell-based; details: Chlorocebus sabaeus
[6] = test system: Mycobacterium tuberculosis; experiment: Antimycobacterial activity against Mycobacterium tuberculosis H37Rv after 7 days by microplate alamar blue assay; assay type: functional; details: 168 h
[7] = Inhibition of recombinant Escherichia coli DNA gyrase expressed in Escherichia coli assessed as reduction in enzyme-mediated supercoiling of relaxed circular DNA preincubated with enzyme followed by substrate addition measured after 30 mins by agarose gel electrophoresis method
[8] = Inhibition of human topoisomerase type 1B assessed as reduction in enzyme-mediated relaxation of supercoiled pBAD/Thio DNA after 30 mins by agarose gel electrophoresis method
How it was run: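 Human topoisomerase I, 0.5 U, in manufacturer's reaction buffer; enzyme mixed with compound before 200 ng supercoiled pBAD/Thio plasmid added, 20 μL final. 37 °C for 30 minutes; stopped with SDS/bromophenol blue/glycerol buffer; agarose gel electrophoresis read-out.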

[9] = molecular target: DNA topoisomerase 2-alpha (Homo sapiens, UniProt P11388); experiment: Inhibition of human topoisomerase-2alpha assessed as reduction in enzyme-mediated decatenation using kinetoplast DNA as substrate after 15 mins by ethidium bromide staining based agarose gel electrophoresis method
[10] = Inhibition of recombinant Escherichia coli topoisomerase 1a expressed in Escherichia coli assessed as reduction in enzyme-mediated relaxation of supercoiled pBAD/Thio DNA preincubated with enzyme followed by substrate addition measured after 30 mins by high-throughput screening assay
[11] = Solubility in DMSO-d6 solvent by 1H NMR method; assay type: physicochemical
[12] = Stability of the compound in DMSO-d6 solvent after several weeks by 1H NMR method; assay type: physicochemical
[13] = Stability of the compound in DMSO-d6 solvent after several weeks by HPLC method; assay type: physicochemical
[14] = Selectivity index, ratio of IC50 for African green monkey Vero cells to MIC for Mycobacterium tuberculosis H37Rv; assay type: toxicity
How it was run: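 SI computed as cytotoxic IC50 against Vero cells divided by MIC against M. tuberculosis; Mtb MIC from modified microplate Alamar blue assay.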

Chain of DNA topoisomerase 2-alpha (P11388 whole entry): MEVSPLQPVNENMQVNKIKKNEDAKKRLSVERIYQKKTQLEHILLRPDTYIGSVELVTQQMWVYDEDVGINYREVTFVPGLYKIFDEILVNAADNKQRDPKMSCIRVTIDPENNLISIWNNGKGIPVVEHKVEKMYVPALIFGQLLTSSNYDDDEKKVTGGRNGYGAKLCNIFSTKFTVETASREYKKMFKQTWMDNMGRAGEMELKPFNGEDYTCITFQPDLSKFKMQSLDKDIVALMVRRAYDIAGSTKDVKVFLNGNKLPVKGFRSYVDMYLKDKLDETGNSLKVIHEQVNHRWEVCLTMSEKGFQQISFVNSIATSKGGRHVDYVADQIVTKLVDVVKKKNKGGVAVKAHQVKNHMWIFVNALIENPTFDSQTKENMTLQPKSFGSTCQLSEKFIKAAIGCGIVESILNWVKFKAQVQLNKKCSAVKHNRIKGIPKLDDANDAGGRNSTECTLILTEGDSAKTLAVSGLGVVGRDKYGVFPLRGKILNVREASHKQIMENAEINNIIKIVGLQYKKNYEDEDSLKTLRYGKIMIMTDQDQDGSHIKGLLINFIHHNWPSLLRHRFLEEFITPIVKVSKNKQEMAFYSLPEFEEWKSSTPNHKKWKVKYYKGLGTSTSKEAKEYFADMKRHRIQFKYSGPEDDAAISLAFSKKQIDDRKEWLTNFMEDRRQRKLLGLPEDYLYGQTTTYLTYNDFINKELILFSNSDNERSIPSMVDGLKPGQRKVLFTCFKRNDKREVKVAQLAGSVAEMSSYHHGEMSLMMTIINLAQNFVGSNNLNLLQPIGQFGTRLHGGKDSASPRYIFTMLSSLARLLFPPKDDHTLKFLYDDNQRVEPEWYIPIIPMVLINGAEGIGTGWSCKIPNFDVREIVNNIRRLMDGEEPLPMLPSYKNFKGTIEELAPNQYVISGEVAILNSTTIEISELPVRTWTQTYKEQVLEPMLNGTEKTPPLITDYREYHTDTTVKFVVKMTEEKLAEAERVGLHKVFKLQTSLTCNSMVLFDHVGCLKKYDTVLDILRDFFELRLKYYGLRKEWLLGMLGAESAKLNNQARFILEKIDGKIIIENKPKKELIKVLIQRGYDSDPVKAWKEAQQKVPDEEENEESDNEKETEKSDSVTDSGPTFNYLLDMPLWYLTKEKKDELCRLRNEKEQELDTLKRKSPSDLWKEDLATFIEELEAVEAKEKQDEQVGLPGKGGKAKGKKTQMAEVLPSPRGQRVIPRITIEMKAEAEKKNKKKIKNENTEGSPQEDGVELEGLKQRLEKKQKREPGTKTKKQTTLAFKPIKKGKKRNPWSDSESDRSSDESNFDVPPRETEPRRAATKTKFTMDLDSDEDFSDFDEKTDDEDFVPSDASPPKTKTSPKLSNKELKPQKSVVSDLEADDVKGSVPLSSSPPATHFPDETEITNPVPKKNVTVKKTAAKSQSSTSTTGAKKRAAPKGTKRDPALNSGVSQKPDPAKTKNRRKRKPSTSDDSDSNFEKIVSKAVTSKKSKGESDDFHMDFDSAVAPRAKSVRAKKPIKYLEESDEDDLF

Row | SMILES | IC50 [1] [µM] | pIC50 [1] | MIC [2] [µM] | MIC [3] [µM] | MIC [4] [µM] | IC50 [5] [µM] | MIC [6] [µM] | IC50 [7] [µM] | IC50 [8] [µM] | IC50 [9] [µM] | IC50 [10] [µM] | solubility [11] | Stability [12] | Stability [13] | Selectivity Index [14]
1 | CCOC(=O)c1cn2c3c(c(F)c(F)cc3c1=O)Oc1cc([N+](=O)[O-])ccc1-2 | 15.6 | 4.81 | 50 (≈ 19.4 µg/mL) | > 200 | 25 (≈ 9.71 µg/mL) | – | – | – | – | – | – | – | – | – | –
2 | Nc1ccc2c(c1)Oc1c(N3CC[C@H](N)C3)c(F)cc3c(=O)c(C(=O)O)cn-2c13 | 0.48 to 0.97 | 6.14 | 1.56 (≈ 0.618 µg/mL) | > 200 | 6.25 (≈ 2.48 µg/mL) | > 63.1 | – | – | – | – | – | – | – | – | –
3 | Nc1ccc2c(c1)Oc1c(N3CC[C@@H](N)C3)c(F)cc3c(=O)c(C(=O)O)cn-2c13 | 0.48 to 0.97 | 6.14 | 6.25 (≈ 2.48 µg/mL) | – | 12.5 (≈ 4.95 µg/mL) | > 63.1 | > 63.1 | – | – | – | – | – | – | – | –
4 | CN1CCN(c2c(F)cc3c(=O)c(C(=O)O)cn4c3c2Oc2cc(N)ccc2-4)CC1 | 0.48 | 6.32 | – | – | – | – | – | 15.6 to 31.2 | 15.6 | 3.9 to 7.8 | – | – | – | – | –
5 | Nc1ccc2c(c1)Oc1c(NCCN3CCOCC3)c(F)cc3c(=O)c(C(=O)O)cn-2c13 | – | – | 0.78 (≈ 0.344 µg/mL) | > 200 | 1.56 (≈ 0.687 µg/mL) | 43 | 21.6 (≈ 9.51 µg/mL) | 15.6 to 31.2 | 7.8 to 15.6 | – | – | – | – | – | –
6 | O=C(O)c1cn2c3c(c(F)c(F)cc3c1=O)Oc1cc([N+](=O)[O-])ccc1-2 | 15.6 | 4.81 | 0.78 (≈ 0.281 µg/mL) | 200 (≈ 72 µg/mL) | 12.5 (≈ 4.5 µg/mL) | – | – | – | – | – | – | – | – | – | –
7 | Nc1ccc2c(c1)Oc1c(N3CCC(N4CCCCC4)CC3)c(F)cc3c(=O)c(C(=O)O)cn-2c13 | 0.48 | – | 0.39 to 0.78 (≈ 0.187 to 0.373 µg/mL) | > 200 | 1.56 (≈ 0.746 µg/mL) | 24.4 | 2.5 (≈ 1.2 µg/mL) | 15.6 | 3.9 | – | – | – | – | – | –
8 | Nc1ccc2c(c1)Oc1c(N3CCNCC3)c(F)cc3c(=O)c(C(=O)O)cn-2c13 | 0.24 | 6.62 | 0.39 (≈ 0.155 µg/mL) | > 200 | – | > 126 | – | 7.8 to 15.6 | 7.8 | 1.95 to 3.9 | – | – | – | – | –
9 | CCOC(=O)c1cn2c3c(c(N4CCN(C)CC4)c(F)cc3c1=O)Oc1cc([N+](=O)[O-])ccc1-2 | 1.95 | 5.71 | 25 (≈ 11.7 µg/mL) | > 200 | 50 (≈ 23.4 µg/mL) | – | – | – | – | – | – | – | – | – | –
10 | CCOC(=O)c1cn2c3c(c(F)c(F)cc3c1=O)Oc1cc(C(F)(F)F)ccc1-2 | 125 to 250 | 3.6 | > 200 | > 200 | > 200 | – | – | – | – | – | – | – | – | – | –
11 | CC(=O)Nc1ccc2c(c1)Oc1c(F)c(F)cc3c(=O)c(C(=O)O)cn-2c13 | 7.8 | 5.11 | > 200 | > 200 | > 200 | – | – | – | – | – | – | – | – | – | –
12 | Nc1ccc2c(c1)Oc1c(NC3CCCCC3)c(F)cc3c(=O)c(C(=O)O)cn-2c13 | 3.9 | 5.41 | 25 (≈ 10.2 µg/mL) | > 200 | 12.5 (≈ 5.12 µg/mL) | – | – | – | – | – | – | – | – | – | –
13 | CCCCCCNc1c(F)cc2c(=O)c(C(=O)O)cn3c2c1Oc1cc(N)ccc1-3 | 15.6 | 4.81 | > 200 | > 200 | > 200 | – | – | – | – | – | – | – | – | – | –
14 | Nc1ccc2c(c1)Oc1c(F)c(F)cc3c(=O)c(C(=O)O)cn-2c13 | 1.95 | 5.71 | 0.78 to 1.56 (≈ 0.258 to 0.515 µg/mL) | > 200 | – | – | – | > 125 | 31.3 | > 500 | 0.8 to 2 | Insoluble | Stable | Stable | –
15 | O=C(O)c1cn2c3c(c(F)c(F)cc3c1=O)Oc1cc([N+](=O)[O-])c(Cl)cc1-2 | 31.2 | 4.51 | 0.39 (≈ 0.154 µg/mL) | 50 (≈ 19.7 µg/mL) | 3.12 (≈ 1.23 µg/mL) | > 127 | 29 (≈ 11.4 µg/mL) | 62.5 | 31.2 | – | – | – | – | – | –
16 | O=C(O)c1cn2c3c(c(N4CCNCC4)c(F)cc3c1=O)Oc1cc([N+](=O)[O-])ccc1-2 | 3.9 | 5.41 | > 200 | > 200 | > 200 | – | – | – | – | – | – | – | – | – | –
17 | CC(=O)c1ccc2c(c1)Oc1c(F)c(F)cc3c(=O)c(C(=O)O)cn-2c13 | 15.6 | 4.81 | > 200 | > 200 | > 200 | – | – | – | – | – | – | – | – | – | –
18 | Nc1ccc2c(c1)Oc1c(NCCc3ccccc3)c(F)cc3c(=O)c(C(=O)O)cn-2c13 | 3.9 | 5.41 | 50 (≈ 21.6 µg/mL) | > 200 | 25 to 50 (≈ 10.8 to 21.6 µg/mL) | – | – | – | – | – | – | – | – | – | –
19 | Nc1ccc2c(c1)Oc1c(NC3CCCC3)c(F)cc3c(=O)c(C(=O)O)cn-2c13 | 3.9 | 5.41 | 25 (≈ 9.88 µg/mL) | > 200 | 12.5 (≈ 4.94 µg/mL) | – | – | – | – | – | – | – | – | – | –
20 | O=C(O)c1cn2c3c(c(F)c(F)cc3c1=O)Oc1cc(C(F)(F)F)ccc1-2 | 125 to 250 | 3.61 | > 200 | > 200 | 25 (≈ 9.58 µg/mL) | – | – | – | – | – | – | – | – | – | –
21 | Nc1ccc2c(c1)Oc1c(NC34CC5CC(CC(C5)C3)C4)c(F)cc3c(=O)c(C(=O)O)cn-2c13 | 3.9 to 7.8 | 5.23 | 3.12 (≈ 1.44 µg/mL) | > 200 | 12.5 (≈ 5.77 µg/mL) | 30.7 | 38.4 (≈ 17.7 µg/mL) | – | – | – | – | – | – | – | 0.8
22 | CC1CCN(c2c(F)cc3c(=O)c(C(=O)O)cn4c3c2Oc2cc(N)ccc2-4)CC1 | 3.9 | 5.41 | 3.12 (≈ 1.28 µg/mL) | > 200 | 0.78 (≈ 0.319 µg/mL) | – | – | – | – | – | – | – | – | – | –
23 | N#Cc1ccc2c(c1)Oc1c(F)c(F)cc3c(=O)c(C(=O)O)cn-2c13 | 31.2 | 4.51 | 200 (≈ 68 µg/mL) | > 200 | > 200 | – | – | – | – | – | – | – | – | – | –
24 | CCOC(=O)c1cn2c3c(c(F)c(F)cc3c1=O)Oc1cc(C#N)ccc1-2 | 31.2 | 4.51 | > 200 | > 200 | 200 (≈ 73.7 µg/mL) | – | – | – | – | – | – | – | – | – | –
25 | Nc1ccc2c(c1)Oc1c(N3CCOCC3)c(F)cc3c(=O)c(C(=O)O)cn-2c13 | 0.97 | 6.01 | 0.19 to 0.39 (≈ 0.0755 to 0.155 µg/mL) | > 200 | 0.19 (≈ 0.0755 µg/mL) | 24.7 | 3.5 (≈ 1.39 µg/mL) | 7.8 | – | – | – | – | – | – | –
26 | N[C@H]1CCN(c2c(F)cc3c(=O)c(C(=O)O)cn4c3c2Oc2cc([N+](=O)[O-])ccc2-4)C1 | 0.48 | 6.32 | 1.56 (≈ 0.665 µg/mL) | > 200 | 0.78 (≈ 0.333 µg/mL) | > 50 | > 50 | 3.9 | 7.8 | 1.95 to 3.9 | – | – | – | – | –
27 | CC(C)(C)OC(=O)N[C@H]1CCN(c2c(F)cc3c(=O)c(C(=O)O)cn4c3c2Oc2cc(N)ccc2-4)C1 | 3.9 | 5.41 | – | > 200 | 12.5 (≈ 6.21 µg/mL) | – | – | – | – | – | – | – | – | – | –
28 | CN1CCN(c2c(F)cc3c(=O)c(C(=O)O)cn4c3c2Oc2cc([N+](=O)[O-])ccc2-4)CC1 | 1.95 | 5.71 | 1.56 (≈ 0.687 µg/mL) | 100 (≈ 44 µg/mL) | 0.78 (≈ 0.344 µg/mL) | 95 | 19 (≈ 8.37 µg/mL) | 62.5 to 125 | 31.2 | – | – | – | – | – | –
